Measurements from paper PMC10884804 (Food Chemistry: X, 2024).
Ends that are not written are not given here. * marks the point of attachment. Dodecyl = CCCCCCCCCCCC*; Octyl = CCCCCCCC*

Key:
Pseudomonas [1] = assay: MIC by two-fold serial dilution; type: cell-based; conditions: for MIC: two-fold serial dilution, at least three repeats
Shewanella [2] = assay: MIC by two-fold serial dilution; type: cell-based; conditions: for MIC: two-fold serial dilution, at least three repeats
[3] = Self-assembly morphology by TEM; type: physicochemical; conditions: aqueous solution, 1 mM
[4] = Circular dichroism secondary structure; type: physicochemical; conditions: aqueous solution, 190–270 nm
Method in brief: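 The test compound was dissolved in sterile PBS and in 2.5 % SDS buffer (a membrane-mimetic hydrophobic environment), then filtered through 0.22 µm. Spectra were scanned at 190-270 nm with 1 nm bandwidth and 0.5 s interval in a 0.1 cm cuvette. Ellipticity (mdeg) was converted to molar residue ellipticity using residue number, peptide concentration and path length.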

Pseudomonas [5] = assay: Cell wall permeability; type: cell-based; conditions: peptide at MIC, 37℃, 4 h
Method in brief: (§1)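 Bacteria from a national culture collection were incubated with the test compound at the MIC (the control received an equal volume of sterile water) at 37°C for 4 h. Samples were centrifuged at 4°C and 5000 x g for 10 min, and alkaline phosphatase (AKP) was measured in the supernatant. Each experiment was done at least three times, reported as mean ± SD.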

Shewanella [6] = assay: Cell wall permeability; type: cell-based; conditions: peptide at MIC, 37℃, 4 h
Method in brief: as §1

Pseudomonas [7] = assay: Cell membrane permeability, PI/FDA flow cytometry; type: cell-based; conditions: peptide at MIC, 37℃, 1 h, sum of Q1 and Q2
Shewanella [8] = assay: Cell membrane permeability, PI/FDA flow cytometry; type: cell-based; conditions: peptide at MIC, 37℃, 1 h; for bacteria distributed in Q1 and Q2 regions (disturbed membranes): Shewanella, sum of Q1 and Q2
Pseudomonas [9] = assay: Ultrastructural observation of treated bacteria; type: cell-based; conditions: cells treated with peptide

Substance | MIC (Pseudomonas [1]) [µM] | MIC (Shewanella [2]) [µM] | antibacterial activity (in words) (Pseudomonas [1]; bacterial survival rate, S.2) | antibacterial activity (in words) (Shewanella [2]; bacterial survival rate, S.2) | self-assembly morphology [3] | secondary structure [4] | cell wall permeability (AKP leakage) (Pseudomonas [5]) | cell wall permeability (AKP leakage) (Shewanella [6]) | bacteria distributed in Q1 and Q2 regions (disturbed membranes) (Pseudomonas [7]) [%] | bacteria in Q1 region (PI-positive, FDA-negative) (Shewanella [8]; Shewanella (Fig. 4D), flow cytometry) [%] | bacteria distributed in Q1 and Q2 regions (disturbed membranes) (Shewanella [8]) [%] | morphological changes of bacterial cells (TEM) (Pseudomonas [9])
AKATKAAKALLKLWLL [AL-16] | 16 | 128 |  |  |  |  |  |  |  |  |  | 
APATPAAPALLPLWLL [AP-16] |  |  | no significant antibacterial activity | no significant antibacterial activity | did not exhibit an evident self-assembly morphology | randomly curled structure |  |  |  |  |  | 
C8-AL-16: AL-16 with alkyl chain (C8) attached to the N-terminus (Octyl-AKATKAAKALLKLWLL) | 4 | 4 |  |  | nanospheres in the form of micelles | β-folded structure | significantly enhanced | significantly enhanced | > 98 | 38.80 | > 98 | disrupted by lysis, and the contents leaked, resulting in serious damage
C12-AL-16: AL-16 with alkyl chain (C12) attached to the N-terminus (Dodecyl-AKATKAAKALLKLWLL) | 4 | 4 |  |  | nanospheres in the form of micelles | α-helix |  |  | > 98 |  | > 98 | bacterial contents were lost; however, the basic membrane structure was maintained
